Screening results (PubChem BioAssay)
A selection: hits, their analogues and other compounds. The true share with any hit is near 0.95%.
CAL PDZ FP-1 = inhibitors of human CAL PDZ peptide binding | purified CAL PDZ, TMR-peptide fluorescence polarization, 1 h | inhibition, % at 24.9 µM | 300,000 tested, 0.92% active | Q9HD26;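 active = mean inhibition of at least 30% with at least half of replicates also reaching 30%; inconclusive = no clear call, values can overlap the other calls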;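 also: 0% = DMSO neutral control and 100% = excess unlabeled competitor peptide PRC23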
CAL PDZ FP-2 = blocks peptide binding to human CAL PDZ domain. 330,000 tested, 0.02% active. inhibition, % at 20 µM. purified CAL PDZ, TMR-peptide fluorescence polarization, 1 h;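 active = highest replicate inhibition of at least 40%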;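 also: plate controls were DMSO neutral control wells for no effect and unlabeled competitor peptide control wells for full effect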
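Material – purified CerCALP PDZ construct · Detection – FP readout, S and P plane fluorescence · Measure – percent inhibition from loss of millipolarization · Controls – unlabelled peptide for full inhibition, DMSO wells as neutral · Probe or stimulus – TMR-labelled reporter peptide T*-PRC34 bound in PDZ groove · Times – 1 h at RT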
miR-122 sensor = inhibitors of miR-122 in Huh7 cells. Huh7 miR-122 Renilla luciferase sensor, 48 h; neutral wells = 0, positive control = 100. activation (reporter increase), % at 12.5 µM. 340,000 tested, 0.3% active;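 active = mean replicate activation score at least 90 and every replicate individually at or above 90; inconclusive = only one of the two criteria met; inactive = neither criterion met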;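 also: higher luciferase means less miR-122 activity so hits act as miR-122 inhibitors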
PvdQ inh = P. aeruginosa PvdQ acylase inhibition. purified PvdQ acylase, fluorescence plate reader. 340,000 tested, 0.063% active. inhibition, % at 10 µM. AID 488965; in the data active = inhibition above about 30%, passing the limit was not always enough; inconclusive = no clear call, values can overlap the other calls;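 also: 0% = vehicle neutral wells and 100% = reference inhibitor wells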
* marks the source's active call; other numbers are inactive results; u = inconclusive; x = no result shown; + = active, no number; [ ] = remark or other dose.

SMILES	CAL PDZ FP-1	CAL PDZ FP-2	miR-122 sensor	PvdQ inh
CCOC(=O)/C=C(\C)Sc1cc(=O)oc2ccccc12	-6	-2	7	49*
COc1ccc(CN(Cc2ccc(C(=O)O)cc2)C(=S)Nc2ccccc2F)cc1OC	x	-3	2	-3
Cc1cc(C)n(S(=O)(=O)c2ccc(Cl)cc2)n1	-3	-1	0	-5
COc1cc(-c2nnc(-c3ccccc3)o2)cc(OC)c1OC	-2	-5	-2	-16
Cc1cc(NCC2CCCO2)n2c(nc3ccccc32)c1C#N (stereo not given)	-2	-2	-5	-1
O=C(Nc1ccc2ccccc2c1)c1cccc2ccccc12	70*	0	0	-13
Cn1c(Cc2cccs2)n[nH]c1=S	38*	0	-2	-16
COC(=O)c1sccc1NC(=S)Nc1ccc(F)cc1	x	-1	147*	15
O=C1CCC[C@@H]2CC(Nc3ccc(F)cc3F)C[C@@H]3CCN1[C@H]23 (stereo not given in full)	-2	0	-7	7
O=C(Nc1ccccn1)Nc1ccccc1Cl	31*	3	1	-8
CCOC(=O)c1ccc(-n2c(C)nc3c(cnn3-c3ccccc3Cl)c2=O)cc1	78*	1	-4	-11
CCC(=O)Nc1ccc(S(=O)(=O)NCc2ccco2)cc1	-1	144*	3	-20
O=C(Nc1ccccc1N1CCOCC1)c1ccc(S(=O)(=O)NCc2ccco2)cc1	3	-1	x	-11
O=C(C[C@@H]1C[C@H]2c3cc(NC(=O)Nc4ccccc4F)ccc3O[C@H]2[C@@H](CO)O1)NC1CCCC1	x	x	4[16.7 µM]	x
Cc1ccc(S(=O)(=O)c2cc3ccccc3nc2N)cc1	40*	13	12	-11
CCc1nc(SCC(=O)O)c(C#N)c2c1CCCC2	x	-1	x	-12
CCc1nnc(NC(=O)c2ccc(NS(=O)(=O)c3ccccc3)cc2)s1	-1	0	212*	-2
Cc1ccc(S(=O)(=O)Nc2cccc3c2O[C@@H](CN(C)Cc2ccc(Cl)c(Cl)c2)[C@H](C)CN([C@H](C)CO)C3=O)cc1	x	x	110*[16.7 µM]	x
CC(C)CC(=O)Nc1cccc(-c2nc3ccccc3[nH]2)c1	-1	-4	158*	-11
CN(Cc1ccc(Br)cc1)C(=O)CCN1C(=O)c2cccc([N+](=O)[O-])c2C1=O	71*	1	-5	-11
COc1cc(CC(=O)NC2CCCc3ccccc32)cc(OC)c1OC (stereo not given)	43*	-1	x	-14
O=C(c1ccccc1)c1ccccc1C(=O)c1ccccc1	-6	x	-4	1
CCSc1nc2c(c(=O)[nH]1)C(c1ccc(C)cc1)C1=C(CCCC1=O)N2 (stereo not given)	-3	0	x	-14
FC(F)(F)c1cc(-c2ccccc2)nc(N2CCCCC2)n1	-4	1	-3	-1
CN(CC(=O)Nc1cccc(F)c1)C(=O)c1ccc2c(=O)n3c(nc2c1)CCC3	-4	-1	-1	-8
SMILES	CAL PDZ FP-1	CAL PDZ FP-2	miR-122 sensor	PvdQ inh
CCOc1ccc(CSC2=NCCN2)cc1Cl	-3	-2	277*	-15
CN1C=CC=C/C1=C1\SC(=S)N(c2ccccc2)C1=O	-3	0	-27	5
CC(=O)N(/C=C1\SC(=S)N(c2ccccc2)C1=O)c1ccccc1	35*	-2	-7	-6
CCOC(=O)C(CC)(CC)C(=O)/C=C/c1ccc(OC)cc1	x	1	x	3
COc1cccc(N2CCN(CC(=O)NCc3ccccc3)CC2)c1	50*	0	5	-20
CCOc1cc(C(=O)OCc2ccc(OC)cc2)ccc1OCC(=O)N1CCOCC1	3	-2	x	7
CCOC(=O)c1ccc2[nH]c3c(c2c1)CCCCC3=O	37*	-2	-11	-10
O=C(O)c1cn[nH]c1-c1cccc([N+](=O)[O-])c1	61*	-5	x	-16
O=C(CSc1ccccc1C(=O)O)NC1CCCCCC1	-10	-1	0	-6
CCN(CC(=O)NCc1ccc(Cl)cc1)C(=O)CCOc1ccc(C)cc1	-2	-4	1	11
CCOc1cc(N2CCOCC2)c(OCC)cc1NC(=O)c1cc(S(=O)(=O)N2CCOCC2)ccc1Cl	x	0	-8	-20
O=C1CS/C(=C/C(=O)c2cccc(Cl)c2)N1	-9	-5	x	4
CC(C)(C)c1ccc(-c2cc(N)n[nH]2)cc1	-2	0	x	1
Cc1cc(C)c(S(=O)(=O)n2ccc3ccccc32)c(C)c1	-1	0	x	-5
O=C(NCC1CCCO1)C(c1cccs1)N(Cc1cccs1)C(=O)Cn1nnc(-c2cccs2)n1 (stereo not given)	-2	x	116*	-17
CCCC(=O)Nc1ccc2c(c1)C(=O)N(C)[C@H]1CC[C@@H](CC(=O)NCC(F)(F)F)O[C@H]1CO2	x	x	143*[16.7 µM]	x
O=C(COC(=O)C1=COCCO1)Nc1ccc(Br)cc1Br	43*	0	-6	-9
COc1ccc(OC)c(NC(=O)C2CC(C)=C(C)CC2C(=O)O)c1 (stereo not given)	43*	0	2	-1
O=C(CCCn1c(=O)[nH]c2cc(Cl)ccc2c1=O)NCCCN1CCN(c2ccc(F)cc2)CC1	9	-2	-3	-12
COc1ccccc1C(=O)NC(CCSC)C(=O)NC1CC1 (stereo not given)	62*	-2	1	-3
CCOC(=O)C1(CCOc2ccccc2)CCN(Cc2cnc(SC)nc2)CC1	46*	-1	-3	-12
COc1cc(C)c(C(C)C)cc1S(=O)(=O)N1CCN(C)CC1	-4	0	149*	-11
COCCN(C(=O)Cc1cccs1)C(C(=O)NCc1ccc(OC)cc1)c1ccc(C)cc1 (stereo not given)	-4	-3	19	-5
COc1cccc(NC(=O)Nc2nc(SC)ns2)c1	-1	-1	1	12
COCCSc1nnc(NC(=O)c2ccc(OC)c([N+](=O)[O-])c2)s1	53*	1	x	-3
C/C=C/c1ccc2c(c1)O[C@H](CN(C)S(=O)(=O)c1ccccc1)[C@H](C)CN([C@@H](C)CO)S2(=O)=O	x	x	268*[16.7 µM]	x
COc1ccccc1C1CC(=O)NC(SCC(=O)Nc2ccccc2)=C1C#N (stereo not given)	x	-1	13	-1
O=C(Cn1cnc2c(nnn2Cc2ccccc2F)c1=O)NCC1CCCO1 (stereo not given)	-3	1	-2	-9
CC(=O)c1ccc(OCc2cc(C(=O)NCCc3ccc(Cl)cc3)no2)cc1	68*	2	-6	-15
